# Source: PubChem
# Only some compounds are listed: those with a hit (about 4.6% of all), similar ones and a draw of the others.
# TAAR1 agonist – human TAAR1 agonism. Q96RJ0. CHO RD-HGA16 TAAR1, Fluo-8 calcium fluorescence; vehicle wells 0%, saturating PEA agonist 100%. activation, % at 3 µM. 0.99% of 360,000 active. AID 624467;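 active means activation above the mean activation of all test compounds in the run plus 3 SD, cut at about 38% in these data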
#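 Test system: RD-HGA16 (CHO) cells co-expressing Gα16 and hTAAR1; dosing: one-point dosing at 3 µM (nominal); timing: 17-24 h seeding, 75 min 37 °C dye, 30 min RT; signal: kinetic Fluo-8 calcium fluorescence; read-out basis: % activation relative to PEA EC100 response; controls: DMSO and PEA EC100; replicates: n 1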
# CHO parental Ca – counter-screen for OX1R antagonists: effect in parental CHO cells; parental CHO-K1, ATP-induced calcium, Fluo-8 fluorescence; inhibition, % at 5.6 µM; 0.63% of 330,000 active;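 active means inhibition above that plate's mean sample inhibition plus 3 SD, cut at about 26% in these data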;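 further: 0% = ATP-challenged DMSO wells and 100% = DMSO wells without ATP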
#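 test system = CHO parental line | reagent = ATP stimulus | measured by = intracellular calcium via Fluo-8 no-wash fluorescent dye | control set = ATP and no-ATP DMSO wells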
# TAAR1 antagonist – antagonists of human TAAR1; Q96RJ0; CHO RD-HGA16 TAAR1, Fluo-8 calcium fluorescence, antagonist; inhibition, % at 3 µM; 1.5% of 360,000 active; AID 624466;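 active means inhibition above a per-plate cutoff, the mean inhibition of test compounds on that plate plus 3 SD, cut at about 49% in these data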;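 further: 0% = DMSO plus EC80 beta-PEA response and 100% = DMSO alone without agonist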
#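 Test system: CHO RD-HGA16 cells bearing hTAAR1 | Reagent: β-PEA, EC80 | Compound dosing: 3 µM, single point | Schedule: Dye loading 75 min at 37 °C, then 30 min room temperature | Signal: Calcium fluorescence with Fluo-8 | Evaluation: Percent inhibition of PEA-evoked calcium signal, max/basal emission ratio | Control set: DMSO-only wells and EC80 β-PEA-stimulated wells | Repeats: Singlicate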
# OX1R antag-1 – human HCRTR1 antagonism | O43613 | CHO/OX1R cells, Fluo-8 calcium fluorescence, orexin A | inhibition, % at 5 µM | 0.43% of 330,000 active;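 active means inhibition above its plate's threshold, mean inhibition of all tested compounds on the plate plus 3 SD, cut at about 37% in these data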;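 further: 0% = orexin A challenge wells and 100% = SB-334867-A antagonist wells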
# Target sequence (O43613 whole entry, looked up): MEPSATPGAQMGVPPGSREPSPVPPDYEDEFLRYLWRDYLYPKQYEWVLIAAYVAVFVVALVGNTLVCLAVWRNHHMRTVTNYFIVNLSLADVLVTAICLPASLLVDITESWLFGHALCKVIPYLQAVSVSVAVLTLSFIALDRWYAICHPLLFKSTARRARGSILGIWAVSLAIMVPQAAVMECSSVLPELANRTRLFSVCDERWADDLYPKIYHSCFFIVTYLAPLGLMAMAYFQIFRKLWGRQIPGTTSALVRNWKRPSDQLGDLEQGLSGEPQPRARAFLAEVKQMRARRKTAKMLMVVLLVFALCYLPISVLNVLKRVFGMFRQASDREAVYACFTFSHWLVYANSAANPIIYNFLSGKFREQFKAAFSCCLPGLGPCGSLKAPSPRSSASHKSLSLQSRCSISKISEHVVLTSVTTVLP
# GPR7 antag – human neuropeptides B/W receptor 1 antagonism; 1.1% of 290,000 active; inhibition, % at 4.4 µM; GPR7-expressing cells, fluorescence antagonist assay; in the data active means inhibition above about 16%, passing the limit was not always enough;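 further: cells stimulated with the agonist NPW; 0% = agonist with vehicle and 100% = vehicle without agonist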
# OX1R antag-2 – blocks the human orexin 1 receptor. OX1R-expressing cells, FRET antagonist read-out. O43613. 1.8% of 330,000 active. inhibition, % at 6.6 µM; in the data active means inhibition mostly above about 38%, no sharp cut-off; inactive means mostly below about 40%;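 further: 0% = agonist challenge alone and 100% = reference antagonist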
# OX1R HTRF confirm – confirmation of human orexin 1 receptor antagonists, HTRF format. shares compounds with OX1R antag-2. OX1R-expressing cells, HTRF antagonist assay. inhibition, % at 6.6 µM. 49% of 1,800 active; in the data active means inhibition above about 55%;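 further: CHO cells expressing OX1R stimulated with orexin A at about EC80; 0% = agonist challenge alone and 100% = reference antagonist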
# CHO-K1 HTRF cnt – counter-screen: parental CHO-K1 HTRF response | inhibition, % at 6.6 µM | 48% of 1,800 active | shares compounds with OX1R antag-2 | parental CHO-K1 cells, HTRF counterscreen | AID 493232; in the data active means inhibition above about 17%;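 further: 0% = agonist challenge with vehicle and 100% = vehicle alone without agonist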
# Starred values were filed as active, the others as inactive; x = no result shown.
SMILES,TAAR1 agonist,CHO parental Ca,TAAR1 antagonist,OX1R antag-1,GPR7 antag,OX1R antag-2,OX1R HTRF confirm,CHO-K1 HTRF cnt
CCOc1ccc(OCCNC(=O)c2oc3ccccc3c2COC)cc1,-2,-14,-2,-6,x,10,x,x
COc1ccc(C2=C(Nc3ccc(C)cc3)c3ccccc3C2=O)cc1,5,-18,29,-30,-9,24,x,x
CSc1nc2nccc(-c3ccc4c(c3)OCO4)n2n1,1,-2,-33,10,-10,12,x,x
Cc1ccc(/C=c2\sc3n(c2=O)CN(c2cccc(Br)c2)CN=3)o1,15,0,-5,-7,-1,80*,18,13
O=C1NC(=S)N/C1=C/c1cccc([N+](=O)[O-])c1,6,-11,5,-5,1,93*,31,40*
CN(C(=O)COC(=O)/C=C/c1cccc([N+](=O)[O-])c1)C1CCS(=O)(=O)C1 (configuration not stated),1,-11,-3,-18,-11,90*,41,43*
N=c1c(C(=O)NCc2ccc(F)cc2)cc2c(=O)n3ccccc3nc2n1CCCN1CCOCC1,2,0,-24,-2,5,82*,65*,35*
CCC(=O)N=c1ccn(C2=Nc3ccccc3NC2=C(C#N)C#N)cc1,2,-4,-38,-12,-9,102*,49,36*
Cn1cnnc1Sc1ccc(C(=O)OCC(=O)NCC(F)(F)F)cc1[N+](=O)[O-],-1,9,-13,-7,-15,78*,30,43*
COc1ccc(-c2nn3c(-c4ccccc4)nnc3s2)cc1,1,-7,9,20,-8,87*,88*,13
COC(=O)c1sccc1NC(=O)Nc1cccc(C(C)=O)c1,11,2,25,13,-15,82*,67*,8
CC(=O)Nc1ccc(NC(=O)CCn2nnc3ccccc32)cc1,0,0,-6,-4,-12,16,x,x
NC(=O)c1c(NC(=O)Cn2cc([N+](=O)[O-])cn2)sc2c1CCCC2,7,-2,-8,-18,-3,101*,18,7
COc1ccc2cc(C(N)=O)/c(=N/NC(=O)c3ccco3)oc2c1,2,-3,11,-7,-7,79*,54,11
Cc1ccc(S(=O)(=O)/N=C2\C=C(Nc3cccc(C(=O)O)c3)C(=O)c3ccccc32)cc1,1,-15,1,-20,-21,35,x,x
O=C(CSc1ncn[nH]1)Nc1c(Br)cc([N+](=O)[O-])cc1Br,2,-1,-4,-5,-14,96*,41,45*
O=C1CCCC(O)=C1N=Nc1ccc2c(c1)OCO2,2,-8,-9,-5,-12,81*,50,58*
COc1ccc(OC)c(NC(=O)CSCc2cnn(-c3ccccc3)c2-n2cccc2)c1,3,-24,13,18,3,78*,77*,1
CC(=O)Nc1cccc(-c2cc(NC=O)c3ncc(-c4cccc(C(C)=O)c4)n3c2)c1,7,x,26,x,x,x,x,x
O=c1cc(/C=C/c2c(F)cccc2Cl)[nH]c2ccccc12,1,-8,-12,23,-2,90*,90*,2
CCN(CC)C(=O)CSc1nnc(-c2c[nH]c3ccccc23)o1,3,-15,0,-16,11,78*,44,3
CCOc1ccc(NS(=O)(=O)c2ccc(C(=O)N(C)CC(=O)Nc3ccc(OC)cc3)cc2)cc1,2,5,-11,-13,x,20,x,x
Cc1[nH]c2ccccc2c1/C=C/c1nc2ccccc2c(=O)[nH]1,4,3,-4,-25,-6,87*,75*,12
Cc1cc(C(=O)Nc2cccc3cccnc23)ccc1[N+](=O)[O-],16,-28,-3,11,6,80*,56*,9
Cc1csc(=O)n1CCC(=O)OCc1nnc(-c2ccccc2)o1,2,-15,-9,-17,x,5,x,x
SMILES,TAAR1 agonist,CHO parental Ca,TAAR1 antagonist,OX1R antag-1,GPR7 antag,OX1R antag-2,OX1R HTRF confirm,CHO-K1 HTRF cnt
COCCCNC(=O)c1c(N)n(-c2ccc3c(c2)OCO3)c2nc3ccccc3nc12,21,-15,35,-6,-11,104*,29,1
NS(=O)(=O)c1ccc(CNC(=O)c2ccc3c(c2)OCO3)cc1,6,-1,6,-6,x,5,x,x
COc1ccc(NC(=O)CSCC(=O)Nc2ccccc2N2CCCC2)cc1,0,-12,-1,-26,x,19,x,x
CCOC(=O)c1c(C)[nH]c(C)c1S(=O)(=O)NCCc1ccc(SC)cc1,5,-5,-16,-2,-4,26,x,x
O=C(Nn1cnnc1)c1cc([N+](=O)[O-])cc([N+](=O)[O-])c1,-1,-6,-10,-9,-8,113*,66*,84*
CCN1C(=O)/C(=C2/C=Cc3cc(C)ccc3N2CC)N(C)C1=S,1,-11,-9,-14,4,134*,54,79*
Cc1ccc(S(=O)(=O)N2CC3=C(c4ccccc4)CC4(C)C(=O)C(C)(C)CC4=C3C2)cc1 (configuration not stated),-1,x,0,x,x,x,x,x
Nc1cc(Br)cc2c1[nH]c(=O)c1ccccc12,0,x,5,x,x,x,x,x
COc1ccc(/C=N/NC(=O)c2cc(C)on2)c2ccccc12,9,-29,19,-24,-14,87*,65*,11
O=C(O)c1cccc(CSc2n[nH]c(-c3ccc(Cl)cc3Cl)n2)c1,11,4,-9,-8,-21,25,x,x
Cn1nc(C(=O)Nc2ccc(-n3cnnn3)cc2)c2ccccc2c1=O,6,-18,18,-27,x,3,x,x
Cc1ccc(-c2nc3ncccc3o2)cc1NC(=O)c1cc2ccccc2o1,14,-8,13,-24,-16,-2,x,x
O=C1C(=O)c2ccccc2C([O-])=C1[n+]1ccccc1,3,-10,-22,-13,-6,171*,60*,108*
C[n+]1cnc(-c2ccccc2)cc1-c1ccccc1,1,14,-10,-5,1,85*,43,64*
CC1(C(=O)NCc2cccs2)CCN1C(=O)Cc1ccc(Cl)cc1Cl (configuration not stated),1,x,-16,x,x,x,x,x
CCOC(=O)c1sc(N)c(C(=O)OC)c1C,1,-8,-15,0,19,17,x,x
